Results of several laboratories.
Each line is one published result; the experiments were not run side by side. Values after ≈ are worked out from the molar mass of the structure shown.

SMILES | target or system | assay | test system | conditions | endpoint | result
CC(C)(C)OC(=O)N1CCN(c2ccc(-c3cnc4[nH]cc(C(=O)c5ccc(F)cc5)c4c3)cc2)CC1 | A549 | cell growth or viability, MTT |  | 10 µM, 48 h | viability | 91.5%
Oc1c(Cl)cc(Cl)c(Cl)c1Cc1c(O)c(Cl)cc(Cl)c1Cl | Betapolyomavirus hominis | viral replication, inhibitor, qPCR | Vero | 30 µM, 5 days | inhibition | ~70%
O=C(NCCCNc1c2c(nc3ccccc13)CCCC2)c1ccccc1O |  | ABTS scavenging |  | 1 h | IC50 | 27.7 µM
O=C(N/N=C1\C(=O)N(Cc2ccccc2)c2ccc(F)cc21)c1cc2ccccc2[nH]1 | A549 | cell growth or viability |  | 30 µM | inhibition | 99.1%
C[C@]12C=CC(=O)C[C@@H]1CC[C@@H]1[C@@H]2C(=O)C[C@@]2(C)[C@H]1CC[C@]2(C)O | NIH3T3 | cell growth or viability, MTT |  | 24 h | IC50 | > 30 µM
COc1ccc(O)c(C(C)(C)C)c1 |  | ABTS scavenging |  |  | IC50 | 5.07 µg/mL
COc1cc(Nc2nc(C#N)cc3c(-c4ccccc4)n[nH]c23)cc(OC)c1OC | PC-3 | cell growth or viability, MTS |  | 48 h | IC50 | 4.3 µM
O=C(c1ccc(F)cc1)c1c[nH]c2ncc(-c3ccc(N4CCOCC4)nc3)cc12 | A549 | cell growth or viability, MTT |  | 10 µM, 48 h | viability | 77.1%
O=C(NCCCCCCCCNc1c2c(nc3ccccc13)CCCC2)c1ccccc1O |  | ABTS scavenging |  | 1 h | IC50 | 25.9 µM
Cc1nc2c(N)nc(N)nc2n1C(Cc1ccc(O)cc1)C(=O)O (stereo not shown) | unidentified influenza virus | viral replication | A549, H1N1 PR8 | 24 h | IC50 | 0.024 µM
CCOC(=O)c1c(CSc2ccccc2)n(C)c2cc(Br)c(O)c(CN(C)C)c12.Cl.O | Punta Toro virus | cytopathic effect |  |  | MIC50 | > 100 µg/mL
N=C(N)c1ccc(OCCCCCOc2ccc(C(=N)N)cc2)cc1 | Leishmania donovani | parasite growth, resazurin |  | 72 h, promastigote | IC90 | 2 µg/mL (≈ 5.87 µM)
O=C(c1cccc(F)c1)c1c[nH]c2ncc(-c3ccc(N4CCNCC4)nc3)cc12 | A549 | cell growth or viability, MTT |  | 10 µM, 48 h | viability | 62.8%
COC(=O)C(Cc1c[nH]c2ccccc12)n1c(C)nc2c(N)nc(=O)[nH]c21 (stereo not shown) | unidentified influenza virus | viral replication | A549, H1N1 PR8 | 24 h | IC50 | 0.31 µM
O=C(N/N=C1\C(=O)N(Cc2ccccc2)c2ccc(Cl)cc21)c1cc2ccccc2[nH]1 | A549 | cell growth or viability, imaging |  | 24 h | IC50 | 1.77 µM
Nc1ncnc2c([C@@H]3N[C@H](CO)[C@@H](O)[C@H]3O)c[nH]c12 | unidentified influenza virus | viral replication, inhibitor | MDCK | 0.1 µM | inhibition | 0%
CC(C)=CCC/C(C)=C/COc1cc(O)cc(O)c1C(=O)c1ccccc1 |  | ABTS scavenging |  |  | IC50 | 3750 µM
COc1ccc(C(=O)c2c[nH]c3ncc(-c4ccc(N5CCNCC5)nc4)cc23)cc1 | A549 | cell growth or viability, MTT |  | 10 µM, 48 h | viability | 110%
CCOC(=O)C1=C[C@@H](OC(CC)CC)[C@H](NC(C)=O)[C@@H](N)C1 | unidentified influenza virus | viral replication | A549, H1N1 PR8 | 24 h | IC50 | 0.18 µM
C[C@@H]1[C@H](O)[C@@H](C)/C=C/C=C/C=C/C=C/C=C/C=C/C=C/[C@H](O[C@@H]2O[C@H](C)[C@@H](O)[C@H](N)[C@@H]2O)C[C@@H]2O[C@](O)(C[C@@H](O)C[C@@H](O)[C@H](O)CC[C@@H](O)C[C@@H](O)CC(=O)O[C@H]1C)C[C@H](O)[C@H]2C(=O)O | Leishmania donovani | parasite growth | THP-1 | intracellular, amastigote | IC50 | 0.1 µg/mL
C[C@]1(COc2ccc(N3CCC(Oc4ccc(OC(F)(F)F)cc4)CC3)cc2)Cn2cc([N+](=O)[O-])nc2O1 | Leishmania donovani | parasite growth |  | promastigote | IC50 | 0.249 µM
Cc1nc2c(N)nc(N)nc2n1CC(=O)O | unidentified influenza virus | viral replication | A549, H1N1 PR8 | 24 h | IC50 | 0.526 µM
COc1ccc2c(c1)/C(=N/NC(=O)c1cc3ccccc3[nH]1)C(=O)N2Cc1ccccc1 | A549 | cell growth or viability |  | 30 µM | inhibition | 97.4%
Cc1nc2c(N)nc(N)nc2n1C(Cc1ccccc1)C(=O)O (stereo not shown) | unidentified influenza virus | viral replication | A549, H1N1 PR8 | 24 h | IC50 | 0.21 µM
O=c1c(O[C@@H]2O[C@H](CO)[C@H](O)[C@H](O)[C@H]2O)c(-c2ccc(O)c(O)c2)oc2cc(O)cc(O)c12 |  | ABTS scavenging, absorbance |  | 5 min | IC50 | 6.61 µM
